Measurements collected from several papers.
Observed: cell growth or viability

SMILES | cell line | technique | time | IC50
COc1cc2ncnc(N(C)c3ccc4c(c3)/C(=C/c3ccccc3)C(=O)N4C)c2cc1OC (mixture of isomers) | H22 | MTT | – | 4960 nM
CCNCCCn1c2c(c3cc(OC)c(OC)cc3c1=O)C(=O)c1cc3c(nc1-2)OCO3 | L-363 | MTS | 72 h | 96 nM
C=C(F)C(=O)N1CCN(c2nc(OC[C@@H]3CCCN3C)nc3c2CCN(c2cccc4cccc(Cl)c24)C3)C[C@@H]1CC#N | NCI-H1792 | ATP luminescence | – | 674 nM
Nc1ccc(/C=C/C(=O)N2CCc3c(oc4c(-c5ccc(F)cc5)cc(-c5ccc(C(=O)N6CCC(F)(F)CC6)nn5)cc34)C2)cn1 | U2OS | CCK-8 | 72 h | 640 nM
CCN1[C@@H](C(=O)NC23CCC(C(=O)O)(CC2)CC3)[C@H](c2cccc(Cl)c2F)[C@]2(C(=O)Nc3cc(Cl)ccc32)C12CCCCC2 | U2OS | resazurin | 72 h | > 1000 nM
Cc1nc(Nc2ccc3c(c2)/C(=C/c2ccccc2C)C(=O)N3C)c2ccccc2n1 | H22 | MTT | – | 4780 nM
CN1CCC(NC(=O)c2ccc(-c3cc(C4CC4)c4oc5c(c4c3)CCN(C(=O)/C=C/c3ccc(N)nc3)C5)nn2)C(F)(F)C1 (stereo not drawn) | U2OS | CCK-8 | 72 h | 3490 nM
C=CC(=O)NC1CCN(c2ncc3ncnc(Nc4ccc(Oc5ccc6c(c5)ncn6C)c(C)c4)c3n2)CC1 | SNU-216 | – | – | 18.2 nM
N[C@H]1CC[C@H](N[C@@H]2C[C@H]2c2ccccc2)CC1 | U2OS | resazurin | – | 346000 nM
COc1cc2c3c(n(CCCN4CCOCC4)c(=O)c2cc1OC)-c1nc2c(cc1C3=O)OCO2 | L-363 | MTS | 72 h | 342 nM
Nc1ccc(/C=C/C(=O)N2CCc3c(oc4c(-c5ccc(F)cc5)cc(-c5cnc(C(=O)N6CCC(F)(F)CC6)nc5)cc34)C2)cn1 | U2OS | CCK-8 | 72 h | 950 nM
COc1cc2ncnc(Nc3ccc4c(c3)/C(=C/c3ccccc3)C(=O)N4C)c2cc1OC | H22 | MTT | – | 15100 nM
CN1CCC(NC(=O)c2ccc(-c3cc(-c4ccsc4)c4oc5c(c4c3)CCN(C(=O)/C=C/c3ccc(N)nc3)C5)nn2)C(F)(F)C1 (stereo not drawn) | U2OS | CCK-8 | 72 h | 1200 nM
Cc1nc(Nc2ccc3c(c2)/C(=C/c2ccccc2)C(=O)N3Cc2ccccc2)c2ccccc2n1 | H22 | MTT | – | 1080 nM
COc1cc2c3c(n(CCCNCCO)c(=O)c2cc1OC)-c1nc2c(cc1C3=O)OCO2 | L-363 | MTS | 72 h | 154 nM
